Reference: ChEMBL document CHEMBL3244384, “3,4-Methylenedioxyphenyl-, isopropylidenedioxyphenyl-, and benzyl-substituted chiral 2-aminosuccinimides and 3-aminopyrrolidines. Stereoselective investigations of potential anti-parkinsonian, antipsychotic, and anticonvulsant activities” (J Med Chem, 1977)
Calls of active or inactive are those of the source.

Columns and labels:
[1] = Neurotoxicity in ip dosed albino CD-1 mouse by rotarod test; type: toxicity, organism-based; details: in vivo
How it was run: (§1)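 Male CD-1 mice (20-25 g), groups of 6-12, given ip doses in aqueous solution (1.0 mL/100 g). Neurotoxicity = failure to stay 1 min on a rod turning at 6 rpm. Time of peak central activity found. TD50 and 95% limits by Litchfield-Wilcoxon from at least three points in the 10-90% range.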

Mus musculus [2] = test: Anti-parkinsonian activity in ip dosed albino CD-1 mouse assessed as inhibition of oxotremorine-induced tremor administered 30 mins prior challenge; type: functional, organism-based
How it was run: (§2)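 Male CD-1 mice (20-25 g), groups of five, given test compound ip (aqueous, 1.0 mL/100 g) or saline 30 min before oxotremorine 1 mg/kg ip. Tremor intensity scored 0 absent, 1 mild, 2 moderate, 3 severe, summed over five animals; diarrhea and salivation also observed.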

Mus musculus [3] = test: Neurotoxicity in ip dosed albino CD-1 mouse assessed as time to peak central activity by rotarod test; type: toxicity, organism-based; details: in vivo; how it was run: as §1
Mus musculus [4] = test: Toxicity in albino CD-1 mouse assessed as mortality at >/= 2.68 mmol/kg, ip; type: organism-based; details: in vivo
Mus musculus [5] = test: Anti-parkinsonian activity in ip dosed albino CD-1 mouse assessed as inhibition of oxotremorine-induced salivation at 0.25 to 1 time TD50 administered 30 mins prior challenge; type: functional, organism-based; how it was run: as §2
Mus musculus [6] = test: Toxicity in albino CD-1 mouse assessed as loss of righting reflex at >/= 2.68 mmol/kg, ip; type: organism-based; details: in vivo
Mus musculus [7] = test: Anti-parkinsonian activity in ip dosed albino CD-1 mouse assessed as inhibition of oxotremorine-induced tremor at 0.25 to 1 time TD50 administered 30 mins prior challenge; type: functional, organism-based; how it was run: as §2
Mus musculus [8] = test: Anticonvulsant activity in ip dosed albino CD-1 mouse assessed as threshold ratio for pentylenetetrazole-induced clonic seizures at 0.5 time TD50 measured at time of peak effect relative to saline-treated control; type: functional
How it was run: (§3)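 Male CD-1 mice (20-25 g) given saline or 0.5 TD50 test compound ip. At time of peak activity, pentylenetetrazole (0.5%) infused iv at 0.51 mL/min until minimal (clonic) or maximal (tonic-clonic) seizure. Threshold ratio = mean mg/kg pentylenetetrazole in treated mice ÷ mg/kg in saline mice, with 95% confidence intervals.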

[9] = Protective index, ratio of TD50 for neurotoxicity to ED50 for anticonvulsant activity in ip dosed albino CD-1 mouse; type: toxicity, organism-based; details: in vivo, read-out: Ratio TD50/ED50
How it was run: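 Groups of 6-12 male CD-1 mice dosed ip across a range giving at least three points at 10-90% MES protection or rotarod neurotoxicity. ED50 and TD50 by Litchfield-Wilcoxon; PI = TD50/ED50, not calculated when protection is below 50%.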

Mus musculus [10] = test: Anticonvulsant activity in ip dosed albino CD-1 mouse assessed as threshold ratio for pentylenetetrazole-induced tonic-clonic seizures at 0.5 time TD50 measured at time of peak effect relative to saline-treated control; type: functional; how it was run: as §3
Mus musculus [11] = test: Toxicity in albino CD-1 mouse assessed as clonic-like seizure activity at >/= 2.68 mmol/kg, ip; type: organism-based; details: in vivo
Mus musculus [12] = test: Toxicity in albino CD-1 mouse assessed as sedation at >/= 2.68 mmol/kg, ip; type: organism-based; details: in vivo
Mus musculus [13] = test: Anti-parkinsonian activity in ip dosed albino CD-1 mouse assessed as inhibition of oxotremorine-induced diarrhea at 0.25 to 1 time TD50 administered 30 mins prior challenge; type: functional, organism-based; how it was run: as §2
Mus musculus [14] = test: Anticonvulsant activity in ip dosed albino CD-1 mouse assessed as protection from maximal electroshock-induced seizures measured at time of peak effect; type: functional; details: CD-1, ip
How it was run: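 Male CD-1 mice (20-25 g) dosed ip in aqueous solution (1.0 mL/100 g). At time of peak rotarod activity, MES given by corneal electrodes (50-mA ac, 0.2 s). End point: abolition of hindlimb-extensor component.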

Mus musculus [15] = test: Toxicity in albino CD-1 mouse assessed as behavioral effect at 2.81 mmol/kg, ip; type: organism-based; details: in vivo
Mus musculus [16] = test: Toxicity in albino CD-1 mouse assessed as occasional clonic seizure-like movements at >/= 6.1 mmol/kg, ip; type: organism-based; details: in vivo
Mus musculus [17] = test: Toxicity in albino CD-1 mouse assessed as increased excitability to touch at >/= 6.1 mmol/kg, ip; type: organism-based; details: in vivo
Mus musculus [18] = test: Toxicity in albino CD-1 mouse assessed as loss of righting reflex at >/= 6.1 mmol/kg, ip; type: organism-based; details: in vivo
Mus musculus [19] = test: Toxicity in albino CD-1 mouse assessed as twitching at >/= 6.1 mmol/kg, ip; type: organism-based; details: in vivo
[20] = Antagonist activity at acetylcholine receptor (unknown origin); parameters: species or system Homo sapiens

Row | Structure (SMILES) | TD50 [1] | Activity (Mus musculus [2]) | Time (Mus musculus [3]) | Activity (Mus musculus [4]) | Activity (Mus musculus [5]) | Activity (Mus musculus [6]) | Activity (Mus musculus [7]) | Ratio (Mus musculus [8]) | selectivity ratio [9] | Ratio (Mus musculus [10]) | Activity (Mus musculus [11]) | Activity (Mus musculus [12]) | Activity (Mus musculus [13]) | ED50 (Mus musculus [14]) | Activity (Mus musculus [15]) | Activity (Mus musculus [16]) | Activity (Mus musculus [17]) | Activity (Mus musculus [18]) | Activity (Mus musculus [19]) | pA2 [20]
1 | CC1(C)Oc2ccc(N3C(=O)C[C@@H](N)C3=O)cc2O1.Cl | 960 µmol/kg | Dose-dependent effect | 15 min | Toxic | inactive | Toxic | Active | 1.28 | 1.68 | 1.66 | Toxic | Toxic | inactive | 570 µmol/kg | – | – | – | – | – | –
2 | O=C1N=C([O-])NC1(c1ccccc1)c1ccccc1.[Na+] [PHENYTOIN SODIUM] | 220 µmol/kg | – | 45 min | – | – | – | – | 1.07 | 10 | 2.08 | – | – | – | 22 µmol/kg | – | – | – | – | – | –
3 | Cl.N[C@@H]1CC(=O)N(Cc2ccc3c(c2)OCO3)C1=O | 1830 µmol/kg | – | 15 min | – | – | – | – | 1.61 | 2.54 | 1.18 | – | – | – | 720 µmol/kg | Non-toxic | – | – | – | – | –
4 | Cl.N[C@H]1CC(=O)N(Cc2ccc3c(c2)OCO3)C1=O | 2000 µmol/kg | – | 15 min | – | – | – | – | 1.54 | 2.85 | 1.09 | – | – | – | 700 µmol/kg | Non-toxic | – | – | – | – | –
5 | CC(=O)N[C@@H]1CC(=O)N(Cc2ccccc2)C1=O | 4760 µmol/kg | – | 30 min | – | – | – | – | 1.36 | 3.25 | 0.85 | – | – | – | 1460 µmol/kg | – | Toxic | Toxic | Toxic | Toxic | –
6 | CCC1(C)CC(=O)NC1=O (stereo not given) [ETHOSUXIMIDE] | 2320 µmol/kg | – | 5 min | – | – | – | – | 1.34 | – | 1.71 | – | – | – | 2320 µmol/kg | – | – | – | – | – | –
7 | CCN[C@@H]1CCN(c2ccccc2)C1 | – | – | – | – | – | – | – | – | – | – | – | – | – | – | – | – | – | – | – | 3.5
8 | Cl.N[C@H]1CC(=O)N(c2ccc3c(c2)OCO3)C1=O | 5040 µmol/kg | – | 45 min | – | Active | – | inactive | 1.08 | – | 0.92 | – | – | Active | 5040 µmol/kg | – | – | – | – | – | –
9 | Cl.N[C@@H]1CC(=O)N(c2ccc3c(c2)OCO3)C1=O | 3330 µmol/kg | – | 45 min | – | Active | – | inactive | 1.03 | – | 0.75 | – | – | Active | 3330 µmol/kg | – | – | – | – | – | –
10 | CN1C(=O)OC(C)(C)C1=O [TRIMETHADIONE] | 3980 µmol/kg | – | 5 min | – | – | – | – | 2.05 | 1.07 | 2.25 | – | – | – | 3720 µmol/kg | – | – | – | – | – | –
11 | CC1(C)Oc2ccc(N3C(=O)C[C@H](N)C3=O)cc2O1.Cl | 1220 µmol/kg | – | 30 min | Toxic | inactive | Toxic | Active | 1.36 | 1.45 | 1.34 | Toxic | Toxic | inactive | 840 µmol/kg | – | – | – | – | – | –
12 | CC(=O)N[C@H]1CC(=O)N(Cc2ccccc2)C1=O | 5280 µmol/kg | – | 30 min | – | – | – | – | 1.06 | 4.41 | 1.11 | – | – | – | 1200 µmol/kg | – | Toxic | Toxic | Toxic | Toxic | –
